Compound activity as filed in PubChem.
The list is not random: actives were taken first. Their share in the collection is about 1.7%.
Rpn11 block: inhibitors of human proteasome Rpn11. calls only at 20 µM. AID 588493. O00487. human 26S proteasome, Ub4-pepOG fluorescence polarization; 20S core pre-blocked with epoxomicin. 0.59% of 360,000 active;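 active = inhibition at 20 µM, scaled to each plate's controls, above about 33%, limit read from the data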
IDE inh: cellular human IDE inhibition; P14735; HEK cells, FAbetaB cleavage, fluorescence polarization; inhibition, % at 5.59 µM; 0.41% of 320,000 active;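 active = percent inhibition above the average of all tested compounds plus 3 SD, set per screening campaign, cut at about 16% in these data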;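 note: IDE supplied by intact live HEK cells; FP after avidin binding of uncleaved biotin substrate so inhibition keeps polarization high; 0% = DMSO wells and 100% = 60 µM reference IDE inhibitor Ii1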
Target sequence (P14735 whole entry, looked up): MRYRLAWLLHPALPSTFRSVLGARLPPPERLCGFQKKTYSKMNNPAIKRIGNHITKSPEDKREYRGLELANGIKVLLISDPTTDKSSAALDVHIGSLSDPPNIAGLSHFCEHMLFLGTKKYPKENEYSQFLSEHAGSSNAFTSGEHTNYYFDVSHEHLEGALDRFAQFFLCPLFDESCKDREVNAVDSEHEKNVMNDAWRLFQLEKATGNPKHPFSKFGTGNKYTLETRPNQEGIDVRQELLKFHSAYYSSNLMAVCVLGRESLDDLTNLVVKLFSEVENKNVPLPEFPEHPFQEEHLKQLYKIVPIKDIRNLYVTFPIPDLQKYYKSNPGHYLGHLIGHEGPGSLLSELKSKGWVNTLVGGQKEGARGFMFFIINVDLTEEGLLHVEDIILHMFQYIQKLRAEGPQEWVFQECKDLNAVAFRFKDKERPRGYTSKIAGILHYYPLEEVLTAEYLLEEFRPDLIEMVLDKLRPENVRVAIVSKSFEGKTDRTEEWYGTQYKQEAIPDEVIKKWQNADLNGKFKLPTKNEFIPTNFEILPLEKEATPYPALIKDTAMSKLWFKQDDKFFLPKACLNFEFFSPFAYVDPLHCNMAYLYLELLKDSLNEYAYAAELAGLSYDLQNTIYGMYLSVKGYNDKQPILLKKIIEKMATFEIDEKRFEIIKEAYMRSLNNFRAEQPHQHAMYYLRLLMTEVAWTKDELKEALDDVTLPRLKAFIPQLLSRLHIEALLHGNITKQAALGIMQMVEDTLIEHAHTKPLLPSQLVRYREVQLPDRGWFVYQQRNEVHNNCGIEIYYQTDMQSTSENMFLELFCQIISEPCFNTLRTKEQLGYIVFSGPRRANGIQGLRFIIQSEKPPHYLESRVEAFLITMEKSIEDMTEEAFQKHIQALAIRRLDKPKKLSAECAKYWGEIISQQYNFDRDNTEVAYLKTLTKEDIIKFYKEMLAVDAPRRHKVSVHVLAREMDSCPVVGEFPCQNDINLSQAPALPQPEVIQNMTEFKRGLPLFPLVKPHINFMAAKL
CSN deneddyl inh: inhibitors of human CSN-mediated cullin deneddylation; Purified CSN, SCF-Nedd8-OG deneddylation, fluorescence polarization; inhibition, % at 12.5 µM; 0.38% of 360,000 active;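 active = pattern-corrected inhibition above about 35%, with an unprinted fluorescence ratio check between 0.5 and 1.5, limit read from the data, passing the limit was not always enough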;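 note: 0% = enzyme with substrate and 100% = substrate without enzyme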
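assay system = purified human Csn5 enzyme expressed in HEK293T cells | amount = 0.24 nM enzyme | buffer or medium = Tris/NaCl/DTT buffer, pH 7.5 | reagent = 10 nM SCFSkp2-Nedd8OG | compound = one concentration, 12.5 µM, 0.25% DMSO | times = 90 min reaction at room temperature | signal = FP | read-out basis = % inhibition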
TPT1 inhibitor: inhibitors of Candida albicans tRNA 2'-phosphotransferase TPT1 | recombinant caTPT1, FP RNA substrate dephosphorylation | inhibition, % at 5 µM | 0.81% of 300,000 active | AID 1962;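 active = inhibition above the mean of all tested compounds plus 3 SD, set per screening campaign, cut at about 24% in these data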;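 note: plate controls were DMSO alone for no effect and ferristatin control at 100 nM for full effect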
HNF4A DNA FP: change in binding of human HNF4 alpha to DNA; HNF4a-FITC DNA binding, fluorescence polarization, 1 h; activity change, % at 10 µM; 0.3% of 360,000 active; in the data active = activity change above about 30%, passing the limit was not always enough
IDE act: IDE (human) activation, cell-based; HEK cells, FAbeta-B cleavage, fluorescence polarization; 0% vehicle, 100% cell-free pure enzyme wells; activation, % at 5.96 µM; AID 493087; 0.073% of 340,000 active; P14735;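 active = activation above the mean of all tested compounds plus 3 SD, set per screening campaign, cut at about 17% in these data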
CSN5 deneddyl: Csn5 (human) deneddylation inhibition, single-concentration validation | shares compounds with CSN deneddyl inh | Csn5 deneddylation of SCF-Nedd8OG, fluorescence polarization, 90 min | AID 720654 | 62% of 540 active | inhibition, % at 16.6 µM; in the data active = inhibition above about 50%;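 note: 0% = DMSO with enzyme and 100% = no enzyme wells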
MMP-2 counter: blocks human MMP-2 in a CSN deneddylation counter-screen; shares compounds with CSN deneddyl inh; recombinant MMP-2, FRET substrate fluorescence, 60 min; inhibition, % at 16.6 µM; 33% of 540 active;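 active = corrected plate-normalized z-score of 5 or more, or -5 or less, or inhibition of 15% or more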;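 note: plate controls were DMSO wells with enzyme for no effect and buffer wells lacking MMP-2 for full effect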
Thrombin counter: counter-screen for CSN deneddylation inhibitors: bovine thrombin inhibition; shares compounds with CSN deneddyl inh; bovine thrombin cleavage of Ub4-pepOG, fluorescence polarization; inhibition, % at 16.6 µM; 49% of 540 active; AID 720656;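 active = inhibition at or above a set limit, with a fluorescence interference ratio between 0.5 and a set maximum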
* marks the source's active call; other numbers are inactive results; i = inactive; nt = not tested or not shown; + = active, no number.

SMILES | Rpn11 block | IDE inh | CSN deneddyl inh | TPT1 inhibitor | HNF4A DNA FP | IDE act | CSN5 deneddyl | MMP-2 counter | Thrombin counter
CCn1c(SCC(=O)Nc2cc(C)nn2-c2ccccc2)nnc1-c1cccs1 | i | 0.4 | 3.0 | 1.9 | 2.9 | 1.6 | nt | nt | nt
O=C1NC(=S)S/C1=C/c1ccc(OC(=O)c2ccco2)cc1 | nt | 6.0 | 40.9* | 16.8 | 43.9* | -1.1 | 69.1* | 19.2* | 36.4*
Cc1ccc(N(C(=O)CCC(=O)Nc2cc(C)on2)C(C(=O)NC2CCCC2)c2ccccc2)cc1 (configuration not stated) | i | -2.6 | 4.5 | -4.6 | 3.2 | 5.1 | nt | nt | nt
COC1=C/C(=C/c2c(N)n3nc(-c4ccc(C)cc4)sc3nc2=O)C=CC1=O | nt | nt | 78.2* | nt | 59.5* | -73.2 | nt | 5.8 | 75.5*
Cc1ccc(C2=NOC(=O)/C2=C\C=C\c2ccccc2)cc1 | i | nt | 35.1* | nt | 15.2 | -2.6 | 102.7* | 2.8 | 8.2
CCOC(=O)C(O)(CC(=O)Nc1cc(F)ccc1C)C(F)(F)F (configuration not stated) | i | 0.2 | -6.8 | 0.9 | 2.3 | 4.7 | nt | nt | nt
O=C(NCCO)/C(=C\c1ccco1)NC(=O)c1cccs1 | i | 1.2 | -4.2 | -0.4 | 0.3 | -4.5 | nt | nt | nt
C=CCOc1ccc(Br)cc1/C=C1/SC(=Nc2ccc(C(=O)O)cc2)NC1=O | i | nt | 35.7* | nt | -2.5 | 1.2 | 97.3* | 6.8 | 4.2
Cc1ccc(S(=O)(=O)/N=C2/NC(=O)/C(=C\c3cc(Br)cc(Br)c3O)S2)cc1 | nt | nt | 146.9* | nt | 80.5* | -134.9 | -72.2 | -80.1* | -84.1
C=CCn1c(/N=C/c2ccc(OC)cc2)nc2ccccc21 | i | 5.1 | -6.6 | -1.6 | 1.9 | 4.4 | nt | nt | nt
Cc1ccc(NC(=O)COC(=O)c2ccc(S(=O)(=O)NCc3ccco3)cc2)cc1 | i | -1.2 | -1.9 | nt | 0.2 | 0.3 | nt | nt | nt
O=C(NCC1CCCCC1)c1[nH]c(C(F)(F)F)nc1-c1ccccc1 | i | nt | 4.8 | nt | -5.4 | nt | nt | nt | nt
CCN1/C(=C/c2ccc3cc(C)ccc3[n+]2C)Sc2ccc3sccc3c21 | + | nt | 137.2* | nt | 180.2 | -30.7 | -16.3 | 11.0 | 67.2*
Nc1nn(-c2cccc(F)n2)cc1-c1ccc(Cl)cc1 | i | nt | -7.8 | nt | -3.4 | 3.0 | nt | nt | nt
CCCCCCCCCCCCCCCC[n+]1cccc2ccccc21 | + | -1.9 | 35.5* | -2.1 | 20.7 | 13.1 | 65.1* | 17.2* | -38.9
CCOc1cc(/C=C2/SC(=S)NC2=O)ccc1OC(=O)c1ccco1 | i | 15.1 | 58.4* | 5.3 | 23.9 | -15.6 | 76.8* | 15.3* | 3.1
CCOC(=O)c1sc2nc3c(SCC(=O)O)cc(C(=O)c4cc(F)ccc4O)cn3c(=O)c2c1C | + | 3.7 | 75.8* | 10.1 | -5.0 | 5.9 | 22.3 | 33.9* | 2.9
O=C(Nc1nc2c(F)cccc2s1)C1CC1 | i | 4.3 | 0.2 | 1.5 | -0.8 | 4.9 | nt | nt | nt
CC(C)(C)c1ccc(Cn2c(=N)n(CC(O)c3ccco3)c3ccccc32)cc1 (configuration not stated) | nt | 1.0 | 67.8* | 11.3 | 31.1 | 4.4 | 92.3* | -5.7 | 2.1
Cc1ccc(C2=NN(S(=O)(=O)c3ccccc3)C(c3ccccc3O)C2)cc1 (configuration not stated) | nt | nt | 60.7* | nt | 79.7* | -3.0 | 56.8* | 0.4 | 55.7*
CCC(C(=O)NCc1ccc(F)cc1)N(Cc1cccs1)C(=O)c1snc(C(N)=O)c1N (configuration not stated) | i | 2.8 | 1.3 | -1.4 | -1.0 | 4.1 | nt | nt | nt
O=C(NCc1cccc(C(F)(F)F)c1)c1csc([C@H]2C[C@H](O)[C@@H](CO)O2)n1 | i | nt | -1.0 | nt | -3.5 | nt | nt | nt | nt
CN(C)c1ccc(/C=C2/C[N+](C)(C)C/C(=C/c3ccc(N(C)C)cc3)C2=O)cc1 | nt | nt | 93.8* | nt | 19.4 | -15.3 | 3.1 | -40.7* | 113.6*
CCOc1ccc(NC(=S)Nc2ccc3nsnc3c2)cc1 | i | 5.6 | 43.9* | 4.1 | 6.1 | -3.0 | 95.4* | 34.6* | -24.1
COc1ccc(C=C(c2nc3ccccc3s2)c2nc3ccccc3s2)cc1O | i | 3.2 | 4.1 | 18.6 | 12.7 | -3.6 | nt | nt | nt
SMILES | Rpn11 block | IDE inh | CSN deneddyl inh | TPT1 inhibitor | HNF4A DNA FP | IDE act | CSN5 deneddyl | MMP-2 counter | Thrombin counter
CC(=O)Nc1ncc(Sc2ccc([N+](=O)[O-])cc2)s1 | i | nt | -1.7 | nt | -0.6 | 1.5 | nt | nt | nt
Cc1cc(NC(=O)c2cncc(Br)c2)ccc1NC(=O)c1cc2ccccc2o1 | i | -0.7 | 59.8* | 0.2 | 22.2 | 18.0* | 9.7 | 15.8* | -10.9
CCN1/C(=C/c2ccc3cc(C)ccc3[n+]2CC)Sc2cc(C)ccc21 | nt | nt | 56.0* | nt | 108.5* | -76.5 | 60.4* | -5.8 | 33.1
COc1ccccc1/C=c1\sc2nc(-c3ccco3)nn2c1=O | i | 3.6 | 38.0* | 13.1 | -12.9 | -1.1 | 86.3* | 4.0 | 5.6
Cc1c(N2C(=O)/C(=C/c3ccc(N(C)C)cc3)N(C)C2=S)c(=O)n(-c2ccccc2)n1C | nt | nt | 61.5* | nt | 55.4* | -19.7 | 37.2 | -3.7 | 73.5*
COc1ccc(C(=O)OCC(=O)NCCCc2ccccc2)c(OC)c1 | i | -1.0 | -0.1 | -1.6 | 0.5 | 2.7 | nt | nt | nt
Cc1c(C(=O)c2ccc(N(C)C)cc2)c2ccccn2c1CCC#N | i | 2.3 | 2.7 | 6.5 | -5.7 | 2.6 | nt | nt | nt
Cc1cccc(N2CCN(C(=O)c3ccc4c(c3)c(C)c(C)n4C)CC2C)c1 (configuration not stated) | i | 9.8 | 3.9 | -1.2 | 10.5 | -5.7 | nt | nt | nt
CCOC(=O)/C(C#N)=C/c1c(OCC)n(CC)c2ccccc12 | i | 0.0 | -2.4 | 2.5 | 1.7 | 6.2 | nt | nt | nt
CN(C)S(=O)(=O)N1CCN(c2ccnc3cc(Cl)ccc23)CC1 | i | 11.2 | -1.3 | -1.1 | -4.3 | -19.1 | nt | nt | nt
O=C(N/N=C/C=C\c1ccccc1[N+](=O)[O-])c1cccs1 | i | 6.3 | -1.9 | -2.8 | -2.2 | 3.7 | nt | nt | nt
CCOc1ccc(N=C2NC(=O)S/C2=C\c2ccc(N(C)C)cc2)cc1 | nt | 13.0 | -68.3 | 7.9 | 33.6 | -13.1 | nt | nt | nt
CCOC1=C/C(=C/c2c(N)n3nc(-c4ccccc4)sc3nc2=O)C=CC1=O | nt | nt | 40.8* | nt | 32.0 | nt | 6.3 | 4.9 | 63.8*
Nc1ccc2c(O)cc(S(=O)(=O)O)cc2c1 | i | nt | 35.9* | nt | -14.7 | -3.9 | 93.8* | 16.1* | 8.8
N#Cc1c(-c2ccccc2)c(C#N)c2nc3ccccc3n2c1N | i | 2.7 | 8.3 | 14.0 | 7.2 | 3.2 | nt | nt | nt
CSc1nc(SCC(=O)O)c2sc3nc(-c4ccccc4)c4c(c3c2n1)CCC4 | i | nt | 63.9* | nt | -85.1 | 1.2 | 22.8 | 30.1* | 5.2
COc1ccccc1N1CCN(c2ccnc3cc(Cl)ccc23)CC1 | i | 6.8 | 1.1 | 1.1 | -2.5 | -11.2 | nt | nt | nt
CC(O)CN(CC(C)O)c1ccc2c(c1)Cc1cc([N+](=O)[O-])ccc1-2 (configuration not stated) | nt | nt | 58.1* | nt | 94.0 | -10.5 | 37.8 | 4.3 | 81.7*
